Activity calls are given as the source filed them. The calls are words filed in the database; no cut-off is given here.
What was measured:
Dipeptidyl peptidase 1 [1] = molecular target: T1, Dipeptidyl peptidase 1 (Homo sapiens, UniProt P53634); experiment: Inhibition of recombinant human cathepsin C using H-Gly-Arg-AMC as substrate preincubated for 30 mins before substrate addition measured after 60 mins by fluorescence assay
Dipeptidyl peptidase 1 [2] = molecular target: T1, Dipeptidyl peptidase 1; experiment: Inhibition of cathepsin C in human THP1 cells assessed as inhibition of H-Gly-Phe-AFC cleavage by fluorescence assay; assay type: cell-based, THP-1
In short: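 Cellular CatC activity in human THP1 cells measured as cleavage of fluorogenic substrate H-Gly-Phe-AFC; pIC50 determined.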

[3] = Intrinsic clearance in human microsomes; assay type: ADME, Microsome
In short: (§1)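 Intrinsic clearance (Clint) determined in human liver microsome and rat hepatocyte preparations.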

[4] = Intrinsic clearance in rat hepatocytes assessed per million cells; assay type: ADME, cell-based, Hepatocyte; conditions: read-out: CLH; in short: as §1
[5] = molecular target: Voltage-gated inwardly rectifying potassium channel KCNH2 (Homo sapiens, UniProt Q12809); experiment: Inhibition of human ERG by electrophysiology assay
Chain of Voltage-gated inwardly rectifying potassium channel KCNH2 (Q12809 whole entry): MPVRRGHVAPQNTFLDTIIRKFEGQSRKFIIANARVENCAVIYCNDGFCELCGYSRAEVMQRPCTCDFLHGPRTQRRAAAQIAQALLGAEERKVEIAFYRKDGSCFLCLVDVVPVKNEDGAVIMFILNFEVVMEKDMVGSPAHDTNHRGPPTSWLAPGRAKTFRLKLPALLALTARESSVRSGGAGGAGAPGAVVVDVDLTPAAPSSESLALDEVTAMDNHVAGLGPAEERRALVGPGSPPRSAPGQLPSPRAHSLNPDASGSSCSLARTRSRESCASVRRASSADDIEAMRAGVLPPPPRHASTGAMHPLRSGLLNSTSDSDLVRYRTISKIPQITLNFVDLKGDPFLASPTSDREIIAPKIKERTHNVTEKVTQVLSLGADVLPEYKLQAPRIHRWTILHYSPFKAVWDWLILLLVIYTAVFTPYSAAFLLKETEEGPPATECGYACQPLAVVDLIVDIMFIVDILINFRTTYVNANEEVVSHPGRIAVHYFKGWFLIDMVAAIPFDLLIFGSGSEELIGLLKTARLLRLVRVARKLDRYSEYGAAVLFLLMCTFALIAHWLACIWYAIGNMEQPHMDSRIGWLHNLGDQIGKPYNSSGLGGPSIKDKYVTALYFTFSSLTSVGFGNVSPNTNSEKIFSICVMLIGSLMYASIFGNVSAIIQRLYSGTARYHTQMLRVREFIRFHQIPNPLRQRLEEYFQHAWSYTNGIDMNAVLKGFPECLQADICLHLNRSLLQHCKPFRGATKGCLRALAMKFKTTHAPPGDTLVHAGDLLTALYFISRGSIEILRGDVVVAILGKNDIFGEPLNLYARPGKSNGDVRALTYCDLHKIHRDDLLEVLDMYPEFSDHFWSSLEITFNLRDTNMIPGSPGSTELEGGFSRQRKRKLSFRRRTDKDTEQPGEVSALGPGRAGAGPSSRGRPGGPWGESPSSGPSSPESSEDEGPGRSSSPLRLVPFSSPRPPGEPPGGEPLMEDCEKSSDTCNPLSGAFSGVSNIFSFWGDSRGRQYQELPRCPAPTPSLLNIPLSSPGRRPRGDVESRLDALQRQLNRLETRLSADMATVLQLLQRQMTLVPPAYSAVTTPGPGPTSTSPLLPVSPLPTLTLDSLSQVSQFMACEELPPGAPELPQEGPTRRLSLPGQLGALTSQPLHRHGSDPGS

[6] = Lipophilicity, log D of the compound; assay type: physicochemical; conditions: octanol/water
[7] = Dissociation constant, pKa of the compound; assay type: physicochemical
Cathepsin K = molecular target: T2, Cathepsin K (Homo sapiens, UniProt P43235); experiment: (§2) Inhibition of Cathepsin K (unknown origin)
T2 sequence (P43235 whole entry): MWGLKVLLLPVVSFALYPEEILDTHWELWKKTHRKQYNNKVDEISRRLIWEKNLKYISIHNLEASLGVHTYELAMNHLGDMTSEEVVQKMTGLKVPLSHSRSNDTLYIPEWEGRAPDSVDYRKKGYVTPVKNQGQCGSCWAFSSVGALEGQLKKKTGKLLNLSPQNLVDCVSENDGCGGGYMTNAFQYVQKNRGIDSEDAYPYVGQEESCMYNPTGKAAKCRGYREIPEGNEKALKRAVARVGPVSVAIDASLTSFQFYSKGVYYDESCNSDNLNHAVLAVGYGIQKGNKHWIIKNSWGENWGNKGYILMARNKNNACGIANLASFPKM

Procathepsin L = Procathepsin L (Homo sapiens, UniProt P07711); experiment: Inhibition of Cathepsin L (unknown origin)
Chain of Procathepsin L (P07711 whole entry): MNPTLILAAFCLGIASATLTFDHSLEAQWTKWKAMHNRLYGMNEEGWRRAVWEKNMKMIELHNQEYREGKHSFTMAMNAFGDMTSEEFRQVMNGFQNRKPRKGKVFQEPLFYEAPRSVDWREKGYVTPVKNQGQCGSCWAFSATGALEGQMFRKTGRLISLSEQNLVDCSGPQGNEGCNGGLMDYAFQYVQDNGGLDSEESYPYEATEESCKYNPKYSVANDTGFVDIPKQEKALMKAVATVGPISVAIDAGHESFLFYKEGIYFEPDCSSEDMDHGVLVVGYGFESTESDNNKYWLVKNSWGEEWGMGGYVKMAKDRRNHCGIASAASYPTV

Cathepsin S = Cathepsin S (Homo sapiens, UniProt P25774); experiment: Inhibition of Cathepsin S (unknown origin)
Chain of Cathepsin S (P25774 whole entry): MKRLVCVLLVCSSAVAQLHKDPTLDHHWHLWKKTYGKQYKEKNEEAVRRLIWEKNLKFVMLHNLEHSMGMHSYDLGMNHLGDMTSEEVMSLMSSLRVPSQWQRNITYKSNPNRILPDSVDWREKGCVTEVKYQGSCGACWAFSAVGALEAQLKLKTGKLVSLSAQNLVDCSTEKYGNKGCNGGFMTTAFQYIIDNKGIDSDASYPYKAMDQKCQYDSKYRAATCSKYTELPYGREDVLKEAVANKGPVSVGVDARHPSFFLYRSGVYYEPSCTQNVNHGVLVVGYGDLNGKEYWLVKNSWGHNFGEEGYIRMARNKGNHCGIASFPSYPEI

Cathepsin B = Cathepsin B (Homo sapiens, UniProt P07858); experiment: Inhibition of Cathepsin B (unknown origin)
[8] = Induction of phospholipid accumulation in rat hepatoma cells; assay type: cell-based
[9] = molecular target: T3, Cathepsin K (Homo sapiens) (UniProt P43235); experiment: as §2
T3 sequence (whole entry): T2 sequence (P43235 whole entry)

[10] = molecular target: T3, Cathepsin K (Homo sapiens); experiment: Inhibition of Cathepsin K (unknown origin) at 10 uM
Plasma [11] = experiment: Stability in rat plasma; assay type: ADME, cell-free
Plasma [12] = experiment: Stability in human plasma; assay type: ADME, cell-free
Hepatocyte [13] = experiment: Metabolic stability in rat hepatocytes assessed per compound oxidation by LC-MS/MS analysis; assay type: ADME, cell-based
Hepatocyte [14] = experiment: Metabolic stability in human hepatocytes assessed per compound oxidation by LC-MS/MS analysis; assay type: ADME, cell-based
[15] = Clearance in rat; assay type: ADME, organism-based; conditions: in vivo
[16] = Volume of distribution at steady state in rat; assay type: ADME, organism-based; conditions: in vivo, read-out: Vdss
[17] = Half life in rat; assay type: ADME, organism-based; conditions: in vivo
[18] = Bioavailability in rat; assay type: ADME, organism-based; conditions: in vivo
Rattus norvegicus [19] = species on record: Rattus norvegicus; experiment: Toxicity in rat assessed as liver hypertrophy; assay type: organism-based; conditions: in vivo
Rattus norvegicus [20] = species on record: Rattus norvegicus; experiment: Toxicity in rat assessed as liver cholangitis; assay type: organism-based; conditions: in vivo
Rattus norvegicus [21] = species on record: Rattus norvegicus; experiment: Toxicity in rat assessed as liver vacuolation; assay type: organism-based; conditions: in vivo
Rattus norvegicus [22] = species on record: Rattus norvegicus; experiment: Toxicity in rat assessed as foci of foaming macrophages in lung; assay type: organism-based
[23] = Clearance in mouse; assay type: ADME, organism-based; conditions: in vivo
[24] = Volume of distribution at steady state in mouse; assay type: ADME, organism-based; conditions: in vivo, read-out: Vdss
[25] = Half life in mouse; assay type: ADME, organism-based; conditions: in vivo
[26] = Bioavailability in mouse; assay type: ADME, organism-based; conditions: in vivo
[27] = Clearance in dog; assay type: ADME, organism-based, Canis lupus familiaris; conditions: in vivo
[28] = Volume of distribution at steady state in dog; assay type: ADME, organism-based, Canis lupus familiaris; conditions: in vivo, read-out: Vdss
[29] = Half life in dog; assay type: ADME, organism-based, Canis lupus familiaris; conditions: in vivo
[30] = Bioavailability in dog; assay type: ADME, organism-based, Canis lupus familiaris; conditions: in vivo
Leukotriene B4 receptor [31] = molecular target: T4, Leukotriene B4 receptor (Homo sapiens, UniProt Q9NPC1+Q15722); experiment: Binding affinity to leukotriene B4 receptor (unknown origin); assay type: protein assay
T4 sequence (Q15722 whole entry, looked up): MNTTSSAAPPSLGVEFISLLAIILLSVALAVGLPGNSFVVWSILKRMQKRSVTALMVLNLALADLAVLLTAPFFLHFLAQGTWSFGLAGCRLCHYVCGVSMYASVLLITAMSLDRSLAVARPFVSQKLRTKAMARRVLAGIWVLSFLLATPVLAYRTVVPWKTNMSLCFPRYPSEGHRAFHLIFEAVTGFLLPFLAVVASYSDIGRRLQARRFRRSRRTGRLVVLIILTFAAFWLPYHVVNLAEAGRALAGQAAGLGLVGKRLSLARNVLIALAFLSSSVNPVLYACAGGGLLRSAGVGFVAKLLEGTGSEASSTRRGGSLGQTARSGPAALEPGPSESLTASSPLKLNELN
T4 sequence (Q9NPC1 whole entry, looked up): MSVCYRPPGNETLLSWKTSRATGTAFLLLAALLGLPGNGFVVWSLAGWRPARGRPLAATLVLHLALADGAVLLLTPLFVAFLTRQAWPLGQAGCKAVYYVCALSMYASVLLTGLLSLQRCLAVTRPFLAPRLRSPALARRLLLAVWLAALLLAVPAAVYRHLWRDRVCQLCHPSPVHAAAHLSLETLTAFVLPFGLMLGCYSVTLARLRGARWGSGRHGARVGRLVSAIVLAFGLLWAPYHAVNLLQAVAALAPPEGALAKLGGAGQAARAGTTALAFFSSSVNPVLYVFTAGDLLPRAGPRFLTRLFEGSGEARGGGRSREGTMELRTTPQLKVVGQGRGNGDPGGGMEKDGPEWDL

Leukotriene B4 receptor [32] = molecular target: T4, Leukotriene B4 receptor; experiment: Binding affinity to leukotriene B4 receptor (unknown origin) at 10 uM; assay type: protein assay
In short: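 Screened at 10 μM in a human LTB4 binding assay within a panel of over 170 assays; percent inhibition reported.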

T1 sequence (P53634 25-134 limits assumed): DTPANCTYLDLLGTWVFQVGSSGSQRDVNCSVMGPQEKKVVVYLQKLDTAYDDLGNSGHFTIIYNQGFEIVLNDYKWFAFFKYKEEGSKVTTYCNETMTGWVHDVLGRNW
T1 sequence (P53634 231-394 limits assumed): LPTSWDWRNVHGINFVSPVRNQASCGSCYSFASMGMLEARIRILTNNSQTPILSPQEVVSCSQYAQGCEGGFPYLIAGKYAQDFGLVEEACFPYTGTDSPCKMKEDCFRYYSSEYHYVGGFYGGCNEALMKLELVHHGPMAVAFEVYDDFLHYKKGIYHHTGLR
T1 sequence (P53634 395-463 limits assumed): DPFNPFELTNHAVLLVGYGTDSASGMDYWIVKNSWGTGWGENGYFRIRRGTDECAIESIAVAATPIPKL

| Compound | IC50 (Dipeptidyl peptidase 1 [1]) [µM] | IC50 (Dipeptidyl peptidase 1 [2]) [µM] | microsomal CLint [3] [µL/min/mg] | hepatocyte CLint [4] [µL/min/1e6 cells] | IC50 [5] [µM] | logD [6] | pKa [7] | IC50 (Cathepsin K) [µM] | IC50 (Procathepsin L) [µM] | IC50 (Cathepsin S) [µM] | IC50 (Cathepsin B) [µM] | EC50 [8] [µM] | also measured |
| --- | --- | --- | --- | --- | --- | --- | --- | --- | --- | --- | --- | --- | --- |
| N#Cc1ccc(-c2ccc(C[C@@H](C#N)NC(=O)[C@@H]3C[C@@H](O)CCN3)cc2)cc1 | 0.00501 | 0.0126 | < 3 | 4 | > 33 | 1.4 | 7.6 | 6.31 | > 10 | > 10 | > 10 | 75 | – |
| N#C[C@H](Cc1ccc(-c2ccccc2)cc1)NC(=O)C1(N)CCOCC1 | 0.002 | 0.0316 | > 150 | > 150 | > 33 | 2.3 | 5.4 | – | – | – | – | – | inhibition [9]: inactive |
| CN1Cc2ccc(-c3ccc(C[C@@H](C#N)NC(=O)C4(N)CCOCC4)cc3)cc2C1=O | – | 0.0501 | < 3 | 41 | > 33 | 1.1 | 6.3 | 7.94 | – | – | – | – | inhibition [10]: 50% |
| CC[C@H](N)C(=O)N[C@H](C#N)Cc1ccc(-c2ccccc2)cc1 | 0.002 | 0.0631 | – | – | – | – | – | – | – | – | – | – | – |
| CS(=O)(=O)c1cccc(-c2ccc(C[C@@H](C#N)NC(=O)C3(N)CCOCC3)cc2)c1 | 0.000794 | 0.00794 | < 3 | < 3 | > 33 | 0.8 | 6.3 | – | – | – | – | – | inhibition [9]: inactive |
| N#C[C@H](Cc1ccc(-c2ccccc2)cc1)NC(=O)[C@@H]1CCCCN1 | – | 0.158 | – | > 150 | – | – | – | – | – | – | – | – | Stability (Plasma [11]): Stable; Stability (Plasma [12]): Stable; Stability (Hepatocyte [13]): Unstable; Stability (Hepatocyte [14]): Unstable |
| N#Cc1ccc(-c2ccc(C[C@@H](C#N)NC(=O)[C@@H]3CCCCN3)cc2)cc1 | 0.0398 | 0.01 | < 4 | < 3 | 1.4 | 2.7 | 8.4 | 1 | > 10 | > 10 | > 10 | 9 | clearance [15]: 16 mL/min/kg; Vd [16]: 5.6 L/kg; half-life [17]: 4.5 h; bioavailability [18]: 75%; Activity (Rattus norvegicus [19]): Toxic; Activity (Rattus norvegicus [20]): Toxic; Activity (Rattus norvegicus [21]): Toxic; Activity (Rattus norvegicus [22]): Toxic |
| CN1Cc2cc(-c3ccc(C[C@@H](C#N)NC(=O)[C@@H]4C[C@@H](O)CCN4)cc3)ccc2C1=O | 0.00398 | 0.0398 | < 4 | < 4 | > 33 | 0.5 | – | 7.94 | > 10 | > 10 | > 10 | > 120 | – |
| N#Cc1ccc(-c2ccc(C[C@@H](C#N)NC(=O)C3(N)CCCCC3)cc2)cc1 | 0.00251 | 0.00316 | 20 | 15 | 9 | 2.9 | 7.1 | – | – | – | – | – | – |
| N#Cc1ccc(-c2ccc(C[C@@H](C#N)NC(=O)C3(N)CCOCC3)cc2)cc1 | – | – | 3.6 | 2.9 | 26 | 1.9 | 5.8 | > 10 | > 10 | > 10 | > 10 | > 100 | clearance [15]: 9 mL/min/kg; Vd [16]: 1.9 L/kg; half-life [17]: 3.5 h; bioavailability [18]: 92%; Activity (Rattus norvegicus [19]): Non-toxic; Activity (Rattus norvegicus [20]): Non-toxic; Activity (Rattus norvegicus [21]): Non-toxic; Activity (Rattus norvegicus [22]): Non-toxic; clearance [23]: 9 mL/min/kg; Vd [24]: 1.6 L/kg; half-life [25]: 2 h; bioavailability [26]: 95%; clearance [27]: 2 mL/min/kg; Vd [28]: 1.4 L/kg; half-life [29]: 11.6 h; bioavailability [30]: 72%; IC50 (Leukotriene B4 receptor [31]): 2 µM; inhibition (Leukotriene B4 receptor [32]): 69% |
| CN1Cc2cc(-c3ccc(C[C@@H](C#N)NC(=O)[C@@H]4CCCCN4)cc3)ccc2C1=O | 0.0251 | 0.00794 | < 3 | 5 | – | 1 | 7.1 | 0.251 | > 10 | > 10 | > 10 | – | – |
| CSc1cc(-c2ccc(C[C@@H](C#N)NC(=O)[C@@H]3CCCCN3)cc2)ccc1C#N | 0.00398 | 0.001 | 7 | 13 | 2.7 | – | – | 0.398 | > 10 | > 10 | > 10 | – | – |

— ChEMBL document CHEMBL3259727, “Cathepsin C inhibitors: property optimization and identification of a clinical candidate” (J Med Chem, 2014)
